Screening data: PubChem, several laboratories
S1P3 antagonist – S1P3 (human) receptor antagonism | inhibition, % at 4.98 µM | Q99500 | CHO S1P3 NFAT-BLA reporter, FRET fluorescence, antagonist mode | AID 485 | 170,000 tested, 0.27% active;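 active means inhibition above the plate cutoff, the mean inhibition of test wells on that plate plus 3 SD, cut at about 28% in these data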;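 further: cells challenged with S1P at its EC80 of 0.8 µM; blue over green emission ratio from cleaved BLA substrate after 4 h stimulation; 0% = S1P-stimulated wells and 100% = unstimulated DMSO-only wells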
Target sequence (Q99500 whole entry, looked up): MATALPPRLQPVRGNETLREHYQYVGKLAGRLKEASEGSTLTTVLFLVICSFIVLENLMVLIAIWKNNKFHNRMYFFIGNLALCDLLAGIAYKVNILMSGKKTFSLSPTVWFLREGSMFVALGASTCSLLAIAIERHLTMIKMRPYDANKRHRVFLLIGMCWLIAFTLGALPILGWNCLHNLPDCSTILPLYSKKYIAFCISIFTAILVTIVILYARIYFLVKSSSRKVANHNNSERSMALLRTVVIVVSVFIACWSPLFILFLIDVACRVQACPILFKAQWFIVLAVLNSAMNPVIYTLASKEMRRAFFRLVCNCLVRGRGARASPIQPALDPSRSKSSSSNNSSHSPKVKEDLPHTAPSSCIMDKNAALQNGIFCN
S1P4 agonist – human S1P4 receptor agonism | 220,000 tested, 0.35% active | S1P4-expressing cell line, agonist reporter assay | O95977 | activation, % at 4.98 µM; in the data active means activation above about 11%;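 further: 0% = DMSO vehicle and 100% = reference agonist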
S1P4 antag – blocks the human S1P4 receptor; S1P4-expressing cells, antagonist mode, reporter read-out; inhibition, % at 4.98 µM; 220,000 tested, 0.26% active; AID 1510; in the data active means inhibition above about 29%;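 further: 0% = wells stimulated with agonist and 100% = vehicle wells without agonist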
Mdm2 ligase inh – blocks human Mdm2 ubiquitin ligase activity; Q00987; cell-based MDM2 ubiquitination luciferase reporter, 2 h; 0 = plate control, 100 = twice control, blank-subtracted; signal enhancement, % at 5 µM; 210,000 tested, 0.11% active; AID 1230;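 active means signal enhancement of 30% or more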;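 further: luminescence tracks abundance of the self-degrading MDM2-luciferase fusion protein; higher signal means inhibition of MDM2 E3 ligase activity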
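System: stable MDM2–luciferase fusion reporter cells / Input: 2000 cells seeded into each well / Schedule: 4 h settle plus 2 h compound, 37 °C / Compound: single-point 5 µM / Buffer or medium: cells held in DMEM / Benchmarks: control and blank well means / Evaluation: percent signal gain over controls, blank-subtracted / Measured by: luciferase luminescence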
Lmaj promast – reduces viability of Leishmania major promastigotes; inhibition, % at 10 µM; AID 1063; 200,000 tested, 9% active; resazurin fluorescence viability; in the data active means inhibition above about 50%;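 further: promastigotes grown with compound for 44 hours at 28 °C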
* hit, by the source's call; · = no result given. The entries come from a sample that favours hits as a whole.

SMILES	S1P3 antagonist	S1P4 agonist	S1P4 antag	Mdm2 ligase inh	Lmaj promast
Fc1ccccc1OCCCCCCN1CCCC1	·	1.8	-6.8	-13.6	98.0*
NNC(=O)C(=O)NCCCN1CCOCC1	-7.3	-1.4	10.3	-8.0	-6.9
CC(=O)Nc1ccc(N(C(=O)Cc2c[nH]c3ccccc23)C(C(=O)NC2CCCCC2)c2ccco2)cc1 (configuration not stated)	-0.2	-2.2	0.2	-3.3	59.6*
CCCN1CCN(c2ncnc3c2nnn3Cc2ccccc2)CC1	13.9	1.3	-14.3	-32.5	97.3*
COc1ccc(F)cc1C(=O)C1CCCN(Cc2cn(C)c3ccccc23)C1 (configuration not stated)	10.1	0.1	11.7	-12.2	89.6*
Cc1ccc(F)cc1NC(=O)c1ccc(NS(=O)(=O)c2ccc(Br)s2)cc1	2.7	0.6	-21.1	-1.9	-3.1
O=C(/C=C/c1ccco1)Nc1cccc(NC(=O)/C=C/c2ccco2)n1	-5.1	0.4	0.6	2.1	64.1*
Cc1cc(C)c2ccc(/C=N/O)nc2c1O	2.2	1.1	6.1	-5.8	·
c1ccc(-n2nnnc2Cc2nnnn2-c2ccccc2)cc1	-14.9	-0.8	-20.4	-14.6	-5.0
Cc1cc(Br)ccc1SCC(=O)OCC(=O)Nc1ccccc1C#N	-8.1	0.8	-11.5	-14.1	-5.5
CCCn1ncc(CN2CCC(N3CCC(C(=O)N4CCOCC4)CC3)CC2)c1C	3.3	-0.6	-6.2	-15.2	0.6
COc1ccc(-c2nn(-c3ccccc3)cc2/C=N/n2cnnc2)cc1OC	·	0.4	-19.3	-5.2	3.9
COc1ccccc1CN(Cc1cc2cc(C)cc(C)c2[nH]c1=O)Cc1nnnn1CC1CCCO1 (configuration not stated)	6.0	0.0	-4.5	-2.9	55.9*
CCC1CCCN1Cn1cnc2c([nH]c3ccccc32)c1=O (configuration not stated)	25.6	-2.0	-15.0	-16.8	13.5
O=C(CN(C(=O)c1ccccc1Cl)C1CCCCC1)Nc1ccc(Cl)c([N+](=O)[O-])c1	·	-2.9	-15.1	2.3	80.1*
CCN(C(=O)c1cnc(NC(C)C)cc1C(F)(F)F)c1ccc(Cl)cc1Cl	4.9	2.4	-12.4	-6.2	·
COc1cccc(-c2cnc(NCc3cc(Cl)ccc3O)n2C)c1	-18.0	1.5	-15.3	-18.4	63.5*
COCCn1nnnc1CN(CCc1ccccc1)Cc1cc2ccc(C)cc2[nH]c1=O	-32.7	0.2	-4.5	-4.7	100.3*
CCNC(=O)/C(C#N)=C/c1c(N2CCN(Cc3ccc4c(c3)OCO4)CC2)nc2c(C)cccn2c1=O	4.6	2.1	-4.8	-8.0	55.5*
COc1cc(C)ccc1OCCOc1ccccc1Cl	·	1.3	-8.6	5.2	-1.5
COc1ccc(C(=O)NC(=S)NNC(=O)c2ccc(NC(C)=O)cc2)cc1Br	-11.3	0.2	-13.1	3.5	76.6*
Cc1ccc(Oc2ccc(NC(=O)Cn3ccsc3=N)cc2)cc1	·	0.6	-14.2	-4.0	100.3*
Cc1cc(Oc2ccc(=O)n(C)n2)nc(=S)[nH]1	0.1	-0.6	0.2	-34.2	-0.8
CCc1c(O)nc(SCC(=O)Nc2nc3ccccc3s2)n(C2CCCCC2)c1=O	1.9	-0.8	-28.0	-1.5	·
CC(=O)c1cccc(NC(=O)C(C)N(C)CC(=O)Nc2ccc(Cl)cc2)c1 (configuration not stated)	-5.0	-0.1	3.7	-8.3	·
SMILES	S1P3 antagonist	S1P4 agonist	S1P4 antag	Mdm2 ligase inh	Lmaj promast
CCCC(=O)C1=C(N2CCCCC2)CC(C)(C)C(C(=O)OC)C1=O (configuration not stated)	-23.3	0.3	3.0	4.7	-5.3
CCc1ccc(NC(=O)C(C)Oc2nnc(-c3cccs3)c(-c3cccs3)n2)cc1 (configuration not stated)	·	-5.8	-5.0	-12.9	84.1*
COc1cc(S(=O)(=O)Nc2ccc(Br)cc2)ccc1N	-13.7	0.5	-9.4	-4.9	-0.5
COc1ccc(-c2cc(C(F)(F)F)n3nc(C(=O)Nc4c(C)n(C)n(-c5ccccc5)c4=O)cc3n2)cc1	-2.9	8.9	-4.2	-9.9	0.1
Cc1cc(C)c[n+](C(C)C(=O)c2ccc(-c3ccccc3)cc2)c1 (configuration not stated)	-0.2	1.2	-17.5	-13.9	67.4*
O=C(Nc1ccc2oc(-c3cccnc3)nc2c1)c1ccc(Br)o1	·	5.2	4.0	-13.8	-4.2
CCN1CCN(C(=S)Nc2ccc3nc(N4CCN(CC)CC4)cc(C)c3c2)CC1	5.7	0.1	-4.9	-3.2	30.5
CCc1c(O)cc2n(c1=O)-c1ccc(Cl)cc1C2(C)C	·	1.1	-11.7	·	71.1*
Cc1ccc2cc(C)c3nnc(SCC(=O)Nc4nc5c(s4)CCCC5)n3c2c1	·	1.2	11.9	3.6	12.9
Cc1[nH]c2ccccc2c1C(c1ccncc1)N1CCN(c2ccccc2F)CC1 (configuration not stated)	7.7	-1.0	-10.9	-11.9	51.4*
COc1ccc(C(C[N+](=O)[O-])c2c(C)cc3ccccn23)cc1 (configuration not stated)	-9.0	0.3	1.1	-14.1	98.6*
Cc1cc(C(=O)CN2CCCC2)c(C)n1-c1ccc(Cl)cc1	-2.4	2.3	-10.5	-8.9	52.6*
C/C=C/c1ccc(OCCCCN2CC(C)CC(C)C2)c(OC)c1 (configuration not stated)	-4.2	-1.2	8.0	-33.1	8.0
COc1ccccc1NS(=O)(=O)c1cc(NC(=O)c2sccc2C)ccc1N1CCCC1	24.9	-1.6	18.9	·	63.6*
CCOC(=O)c1ccc(NC(=O)CSc2nnnn2CCCO)cc1	0.5	1.8	2.9	-30.3	-1.3
COc1cc(C)ccc1OCCOCCN(C)Cc1ccccc1	-2.0	0.7	-3.4	-25.5	90.8*
O=C(N/N=C/c1cc([N+](=O)[O-])ccc1O)C1CCCCC1	-12.3	-3.0	-10.3	-7.0	97.2*
COc1cc(C)c(S(=O)(=O)NC2CC(C)(C)NC(C)(C)C2)cc1C	·	-1.2	-11.1	-7.8	4.1
COc1ccc(NC(=O)COC(=O)CC2CC3CCC2C3)c([N+](=O)[O-])c1 (configuration not stated)	3.8	1.1	-3.7	-18.3	1.5
COC(=O)CSc1nc(N)c2c3c(sc2n1)CCCC3	·	-0.9	-19.4	0.0	70.6*
Cc1ccc(OCCCCNC2CCCCC2)c(C)c1	-3.1	0.3	6.1	-12.2	93.8*
Cc1ccc(C(=O)CC(=O)COc2ccc(Cl)cc2)cc1	-9.8	-0.2	-2.6	-2.4	66.3*
CC(=O)Nc1ccc(C(=O)CSc2nccc(=O)[nH]2)cc1	3.4	-1.1	15.0	-0.5	44.3
CNCc1ccc(OCc2ccccc2)c(OC)c1	-22.2	1.1	-12.4	-17.6	80.0*
OC1(c2cccc(C(F)(F)F)c2)CCNCC1	7.7	-0.5	-14.6	-15.6	60.0*
